The source made the active and inactive calls. The calls are words filed in the database; no cut-off is given here.
What was measured:
[1] = In vivo […] in mouse assessed as reduction in LPS-induced neutrophil infiltration in BALF cells at 1 mg/kg, po relative to control; format: functional
Summary of the method: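 Mice were given LPS and dosed orally at 1 mg/kg. Neutrophils in BALF were counted, and percent inhibition was calculated.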

[2] = AUC (0 to infinity) in BALB/cCrSlc mouse at 1 mg/kg, po by LC-MS/MS analysis; format: ADME, organism-based; set-up: time infinity, route oral, dose 1 mg/kg; conditions: in vivo
Summary of the method: (§1)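 Male animals dosed orally with a suspension in 0.5% MC. Blood was taken into EDTA 2K capillaries and plasma was stored frozen. Plasma was mixed with methanol/acetonitrile (1:1) plus internal standard, centrifuged, and drug was measured by LC-MS/MS. AUC0-inf was obtained by the trapezoidal rule, extrapolated with kel from the terminal phase. t1/2 = ln2/kel.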

[3] = Total clearance in Beagle dog at 1 mg/kg, iv by LC-MS/MS analysis; format: ADME, organism-based, Canis lupus familiaris; conditions: in vivo
Summary of the method: (§2)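 Male animals received intravenous solution in DMSO/PEG400/saline (5/47.5/47.5). EDTA plasma was extracted with methanol/acetonitrile (1:1) plus internal standard and quantified by LC-MS/MS. AUC0-inf was calculated by the trapezoidal rule with terminal-phase kel extrapolation.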

[4] = Volume of distribution at steady state in Crl:CD1(ICR) mouse at 0.5 mg/kg, iv by LC-MS/MS analysis; format: ADME, organism-based; conditions: in vivo, read-out: Vdss; summary of the method: as §2
CHO = test: Selectivity ratio of agonist activity at mouse FPR1 expressed in CHO cells to agonist activity at mouse FPR2 expressed in CHO cells; format: cell-based
Summary of the method: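 Ratio of FPR1 to FPR2 EC50 from the CHO-cell forskolin/IBMX cAMP HTRF assay, 30 min at room temperature, 4-parameter logistic fit.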

[5] = Half life in cynomolgus monkey at 3 mg/kg, po by LC-MS/MS analysis; format: ADME, organism-based, Macaca fascicularis; conditions: in vivo; summary of the method: as §1
[6] = Clearance in monkey liver microsome at 0.1 umol/l and measured for 60 mins by LC-MS/MS analysis; format: ADME, Macaca mulatta; conditions: rhesus monkey, microsomes, 1 h, 0.1 µM, dose 0.1 µmol/L
Summary of the method: (§3)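 Liver microsomes (1 mg protein/mL final) with an NADPH regenerating system were preincubated 5 min at 37°C, then given 0.1 µmol/L compound. Samples were taken at 0-60 min, quenched in methanol/acetonitrile with internal standard, and analysed by LC-MS/MS. Runs were in triplicate. kel came from 5-30 min points. CLint = kel/protein concentration (mL/min/mg protein).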

[7] = Clearance in dog liver microsome at 0.1 umol/l and measured for 60 mins by LC-MS/MS analysis; format: ADME, Canis lupus familiaris; conditions: microsomes, 1 h, 0.1 µM, dose 0.1 µmol/L; summary of the method: as §3
[8] = Oral bioavailability in BALB/cCrSlc mouse at 1 mg/kg by LC-MS/MS analysis; format: ADME, organism-based; conditions: in vivo
Summary of the method: (§4)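 Oral bioavailability = (AUC0-inf,po/dose po)/(AUC0-inf,iv/dose iv) × 100. Oral dosing used a 0.5% MC suspension. IV dosing used a DMSO/PEG400/saline (5/47.5/47.5) solution, with CD1(ICR) mice for the iv arm. Plasma drug levels were measured by LC-MS/MS after methanol/acetonitrile extraction with internal standard.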

[9] = Cmax in BALB/cCrSlc mouse at 1 mg/kg, po by LC-MS/MS analysis; format: ADME, organism-based; set-up: route oral, dose 1 mg/kg; conditions: in vivo; summary of the method: as §1
[10] = target: T1, N-formyl peptide receptor 2 (Homo sapiens, UniProt P25090); test: Agonist activity at human FPR2 expressed in HEK 293 cells co-expressing Galpha15 measured every 1.5 sec for 80 sec by Fluo-4 NW staining based scanning fluorometric method; format: cell-based, HEK293
T1 sequence (P25090 whole entry): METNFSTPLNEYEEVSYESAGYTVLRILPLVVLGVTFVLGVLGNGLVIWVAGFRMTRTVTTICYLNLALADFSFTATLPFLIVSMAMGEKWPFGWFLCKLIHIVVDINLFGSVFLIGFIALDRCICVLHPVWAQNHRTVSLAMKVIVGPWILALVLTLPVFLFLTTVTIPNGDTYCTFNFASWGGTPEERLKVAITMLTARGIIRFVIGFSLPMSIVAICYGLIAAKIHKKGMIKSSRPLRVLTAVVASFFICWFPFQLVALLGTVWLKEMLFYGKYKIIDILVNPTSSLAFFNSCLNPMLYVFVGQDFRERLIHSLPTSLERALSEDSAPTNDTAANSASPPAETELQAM
Summary of the method: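 HEK293 cells were transiently co-transfected with FPR plus Gα15 (Lipofectamine 2000), then reseeded after 24 h on poly-D-lysine plates and grown one more day. Cells were loaded with Fluo-4 NW for 45 min at 37°C. Compound was added and fluorescence (ex 485/em 525 nm) read for 80 s at 1.5 s intervals. Response = maximal peak minus basal.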

[11] = Oral bioavailability in Crl:CD(SD) rat at 1 mg/kg by LC-MS/MS analysis; format: ADME, organism-based; conditions: in vivo; summary of the method: as §4
[12] = Cmax in cynomolgus monkey at 3 mg/kg, po by LC-MS/MS analysis; format: ADME, organism-based, Macaca fascicularis; set-up: route oral, dose 3 mg/kg; conditions: in vivo; summary of the method: as §1
[13] = Cmax in Crl:CD(SD) rat at 1 mg/kg, po by LC-MS/MS analysis; format: ADME, organism-based; set-up: route oral, dose 1 mg/kg; conditions: in vivo; summary of the method: as §1
[14] = AUC (0 to infinity) in cynomolgus monkey at 3 mg/kg, po by LC-MS/MS analysis; format: ADME, organism-based, Macaca fascicularis; set-up: time infinity, route oral, dose 3 mg/kg; conditions: in vivo; summary of the method: as §1
[15] = Volume of distribution at steady state in Beagle dog at 1 mg/kg, iv by LC-MS/MS analysis; format: ADME, organism-based, Canis lupus familiaris; conditions: in vivo, read-out: Vdss; summary of the method: as §2
Mus musculus = test: Antiinflammatory activity in mouse assessed as increase in LPS-induced IL-10 expression at 0.3 mg/kg, po
[16] = Clearance in dog hepatocytes at 0.1 umol/l and measured for 6 hrs by LC-MS/MS analysis; format: ADME, cell-based, Canis lupus familiaris, Hepatocyte; conditions: dose 0.1 µmol/L, read-out: CLH
Summary of the method: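 Hepatocytes (1 × 10⁶ cells/mL) in modified Krebs–Henseleit buffer were preincubated 5 min at 37°C, then given 0.1 µmol/L compound. Samples were taken at 0, 1, 2, 4 and 6 h and analysed by LC-MS/MS, in duplicate. kel came from 0-2 h points. CLint was scaled by hepatocellularity and liver weight (mL/min/kg).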

[17] = Oral bioavailability in Beagle dog at 1 mg/kg by LC-MS/MS analysis; format: ADME, organism-based, Canis lupus familiaris; conditions: in vivo
[18] = Total clearance in Crl:CD1(ICR) mouse at 0.5 mg/kg, iv by LC-MS/MS analysis; format: ADME, organism-based; conditions: in vivo; summary of the method: as §2
[19] = target: T2, Formyl peptide receptor 2 (Mus musculus, UniProt O88536); test: Agonist activity at mouse FPR2 expressed in CHO cells assessed as reduction cAMP accumulation incubated for 1 hr by TR-FRET assay; format: cell-based
T2 sequence (O88536 whole entry): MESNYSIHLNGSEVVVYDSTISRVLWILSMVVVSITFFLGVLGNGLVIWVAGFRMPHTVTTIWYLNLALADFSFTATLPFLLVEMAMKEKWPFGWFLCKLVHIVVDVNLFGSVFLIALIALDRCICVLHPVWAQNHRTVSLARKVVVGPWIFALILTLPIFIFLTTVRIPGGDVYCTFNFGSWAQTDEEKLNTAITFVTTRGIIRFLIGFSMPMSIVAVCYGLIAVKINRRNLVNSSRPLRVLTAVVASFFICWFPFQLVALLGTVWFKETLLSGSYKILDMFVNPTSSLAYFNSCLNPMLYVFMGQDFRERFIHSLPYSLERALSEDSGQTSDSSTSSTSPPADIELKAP

- AUC(0-inf) [2]: 120 nM·h
- clearance [3]: 0.396 L/h/kg
- Vd [4]: 3.5 L/kg
- half-life [5]: 5 h
- CLH [6]: 30 µL/min/mg
- CLH [7]: 42 µL/min/mg
- bioavailability [8]: 24%
- Cmax [9]: 0.16 µM
- EC50 [10]: 0.41 nM
- bioavailability [11]: 67%
- Cmax [12]: 0.8 µM
- Cmax [13]: 0.24 µM
- AUC(0-inf) [14]: 5800 nM·h
- Vd [15]: 0.98 L/kg
- CLint scaled at 0.1 µM [16]: 3 L/h/kg
- bioavailability [17]: 50%
- clearance [18]: 5.4 L/h/kg
- EC50 [19]: 0.5 nM
Compound: COc1cc(F)c([C@@H]2CNC(=O)[C@H]2NC(=O)Nc2ccccc2)c(F)c1 [BMS-986235]
- inhibition in vivo at 1 mg/kg [1]: 88%
- Ratio EC50 (CHO): 1000
- Activity (Mus musculus): Active

From ChEMBL document CHEMBL4725241, “Discovery of BMS-986235/LAR-1219: A Potent Formyl Peptide Receptor 2 (FPR2) Selective Agonist for the Prevention of Heart Failure” (J Med Chem, 2020)
